The subject of one assay is K562. Put plainly: Antiproliferative activity against human K562 cell line. It counts as functional, cell-based.
In a further assay the target is Tubulin (Sus scrofa, UniProt P02554+P02550). Put plainly: Inhibition of tubulin polymerization in porcine brain.
The nature of assay [1]: Cell cycle arrest in KB/HeLa cells by accumulation at S phase at 31.6 nM. Conditions: Homo sapiens. It is filed as functional, cell-based. Summed up: (§1)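 Subconfluent KB/HeLa cells were treated with a concentration series for 24 h at 37 °C, then detached and fixed in 70% ethanol. DNA was stained with propidium iodide alongside RNase digestion and measured by flow cytometry. Phase fractions came from cell-cycle modelling software, and IC50 from nonlinear regression.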

Assay [2] in a line: Cell cycle arrest in KB/HeLa cells by accumulation at S phase at 100 nM. Conditions: Homo sapiens. It counts as functional, cell-based. The method in brief:
as §1

The nature of assay [3]: Cell cycle arrest in KB/HeLa cells by accumulation at S phase at 316 nM. It counts as functional, cell-based. As to conditions: Homo sapiens. The method in brief:
as §1

Assay [4] in a line: Cell cycle arrest in KB/HeLa cells by accumulation at G2/M phase at 1 nM. It counts as functional, cell-based. As to conditions: Homo sapiens. Summed up: as §1
A short description of assay [5]: Cell cycle arrest in KB/HeLa cells by accumulation at G2/M phase at 3.16 nM. It counts as functional, cell-based. As to conditions: Homo sapiens.
Assay [6] can be described thus: Cell cycle arrest in KB/HeLa cells by accumulation at G2/M phase at 10 nM. Conditions: Homo sapiens. It is filed as functional, cell-based. Summed up:
as §1

Assay [7] can be described thus: Cell cycle arrest in KB/HeLa cells by accumulation at G2/M phase at 31.6 nM. Conditions: Homo sapiens. It counts as functional, cell-based. Summed up: as §1
Assay [8] can be described thus: Cell cycle arrest in KB/HeLa cells by accumulation at G2/M phase at 100 nM. As to conditions: Homo sapiens. It is filed as functional, cell-based. Summed up:
as §1

Assay [9] can be described thus: Cell cycle arrest in KB/HeLa cells by accumulation at G2/M phase at 316 nM. It counts as functional, cell-based. As to conditions: Homo sapiens. Summed up:
as §1

Assay [10] is described as follows: Cell cycle arrest in KB/HeLa cells by accumulation at G1 phase at 1 nM. Conditions: Homo sapiens. It counts as functional, cell-based. The method in brief:
as §1

Assay [11] in a line: Cell cycle arrest in KB/HeLa cells by accumulation at G1 phase at 3.16 nM. It is filed as functional, cell-based. As to conditions: Homo sapiens. The method in brief:
as §1

Assay [12] can be described thus: Cell cycle arrest in KB/HeLa cells by accumulation at G1 phase at 10 nM. It counts as functional, cell-based. As to conditions: Homo sapiens. Summed up:
as §1

The nature of assay [13]: Cell cycle arrest in KB/HeLa cells by accumulation at G1 phase at 31.6 nM. It counts as functional, cell-based. As to conditions: Homo sapiens. Summed up: as §1
Assay [14] is described as follows: Cell cycle arrest in KB/HeLa cells by accumulation at G1 phase at 100 nM. It is filed as functional, cell-based. As to conditions: Homo sapiens. The method in brief:
as §1

Assay [15] can be described thus: Cell cycle arrest in KB/HeLa cells by accumulation at G1 phase at 316 nM. It is filed as functional, cell-based. As to conditions: Homo sapiens. Summed up:
as §1

Assay [16] in a line: Cell cycle arrest in KB/HeLa cells by accumulation at G2/M phase. It is filed as functional, cell-based. As to conditions: Homo sapiens. Summed up: as §1
Assay [17] in a line: Antiproliferative activity against KB/HeLa cells by XTT assay after 48 hrs. It is filed as functional, cell-based. Conditions: Homo sapiens. Summed up:
(§2)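 Tumour cell lines were seeded at 1 × 10^3 to 8 × 10^4 cells/well for logarithmic growth and exposed to a concentration series for 48 h. Proliferation was read as cellular metabolic activity by XTT. IC50 came from dose-response curves by nonlinear regression, with at least two replicates.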

For a further assay, the system named is RKO. The assay is described as follows: Antiproliferative activity against RKO cells with ectopic-induced p27kip1-expression by XTT assay after 48 hrs. It is filed as functional, cell-based. As to conditions: Homo sapiens. Summed up: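 RKO colon adenocarcinoma cells carry an ecdysone-inducible p27kip1 vector. On day 1 they were plated with 3 µM ponasterone A (induced, 2 × 10^4 cells/well) or without it (not induced, 6 × 10^3 cells/well) and held 24 h at 37 °C. Compound or DMSO control was then added for 48 h at 37 °C, followed by a standard XTT read-out.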
A general note: Formazan colour is commonly taken as a measure of viable cells.

The next assay relates to MDR. The assay is described as follows: Antiproliferative activity against LT12 MDR cells by XTT assay after 48 hrs. Conditions: Rattus norvegicus. It counts as functional, cell-based. The method in brief: as §2
The subject of assay [18] is L1210. Put plainly: Antiproliferative activity against L1210 VCR cells by XTT assay after 48 hrs. It counts as functional, cell-based. Conditions: Mus musculus, L1210, 48 h. Summed up:
as §2

For assay [19], the system named is P388. The assay is described as follows: Antiproliferative activity against P388 cells by XTT assay after 48 hrs. It is filed as functional, cell-based. As to conditions: Mus musculus, P388, 48 h. The method in brief: as §2
In assay [20] the test system is P388. Put plainly: Antiproliferative activity against P388 ADR cells by XTT assay after 48 hrs. It is filed as functional, cell-based. As to conditions: Mus musculus, P388, 48 h. The method in brief: as §2
A short description of assay [21]: Cell cycle arrest in KB/HeLa cells by accumulation at S phase at 1 nM. It counts as functional, cell-based. Conditions: Homo sapiens. The method in brief:
as §1

Assay [22] in a line: Cell cycle arrest in KB/HeLa cells by accumulation at S phase at 3.16 nM. It counts as functional, cell-based. Conditions: Homo sapiens. Summed up:
as §1

A short description of assay [23]: Cell cycle arrest in KB/HeLa cells by accumulation at S phase at 10 nM. It counts as functional, cell-based. As to conditions: Homo sapiens. The method in brief:
as §1

The subject of assay [24] is L1210. The assay is described as follows: Antiproliferative activity against L1210 cells by XTT assay after 48 hrs. Conditions: Mus musculus, L1210, 48 h. It counts as functional, cell-based. The method in brief: as §2
Another assay is described as follows: cells. As to conditions: Rattus norvegicus, LT12, 48 h.

For orientation: pIC50 means the negative decadic logarithm of the IC50, by convention in mol/L. Read a high pIC50 as a small IC50. A word on the IC50: it is the point on the concentration scale where inhibition reaches its midpoint. The term pEC50 denotes the negative decadic logarithm of the EC50, by convention in mol/L. The low end stands for a large EC50, the high end for a small EC50.

pEC50, pIC50: −log10 of the molar value.

In the assay with K562, `COc1ccc(C(=O)Oc2c3ccccc3cc3sccc23)cc1` had a pIC50 of less than 4.05. The half-inhibitory concentration (IC50) against Tubulin was greater than 10 µM.

As for `COc1ccc2[nH]cc(/C=C3/c4ccccc4C(=O)c4ccsc43)c2c1`, in the assay with K562, the pIC50 was 6.62.

For `O=C1c2ccccc2/C(=C/c2cc(Br)c(O)c(Br)c2)c2sccc21`, the pIC50 in the assay with K562 was 5.17.

Consider `COc1ccc(/C=C2/c3ccccc3C(=O)c3ccsc32)cc1OC`, for which, in the assay on K562, the pIC50 was 6.49.

In the assay on K562, `COc1ccc(/C=C2/c3ccccc3C(=O)c3ccsc32)cc1O` had a pIC50 of 6.64. Moreover, the IC50 at Tubulin was 1.4 µM.

Regarding `CC(=O)O[C@H]1C(=O)[C@@]2(C)[C@H]([C@H](OC(=O)c3ccccc3)[C@]3(O)C[C@H](OC(=O)[C@H](O)[C@@H](NC(=O)c4ccccc4)c4ccccc4)C(C)=C1C3(C)C)[C@]1(OC(C)=O)CO[C@@H]1C[C@@H]2O` [PACLITAXEL], the Activity in assay [1] is 49.9%; in [2], 11%; in assay [3], 8.9%; in assay [4] it was 10.1%; in assay [5] it was 9.4%; in [6], 8.5%. In addition, the Activity was 19% in assay [7]; 87.8% in [8]; 90.8% in assay [9]; 63.2% in assay [10]; 63.6% in [11]; 64.8% in assay [12]. The Activity in assay [13] was found to be 31.1%; in assay [14], 1.2%; in [15], 0.3%; in assay [21], 26.7%; in [22], 27%; in assay [23], 26.6%. Further, in assay [16], the pEC50 was 7.31. Also, the pIC50 in assay [17] was 8.00; with RKO, less than 5.52; with MDR, 6.40; in the assay with L1210 [18] it was less than 5.30; in the assay with P388 [19] it was 7.40; in the assay on P388 [20], less than 5.30.

In the assay on K562, `O=[N+]([O-])c1ccc(COc2c3ccccc3cc3sccc23)cc1` showed a pIC50 of 5.50.

As for `COC(=O)Nc1nc2cc(C(=O)c3cccs3)ccc2[nH]1` [NOCODAZOLE], the Activity in assay [1] came to 25.7%; in assay [2], 26.1%; in assay [3], 6%; in [4], 11.1%; in [5], 10.6%; in assay [6], 10%. The Activity came to 9.9% in assay [7]; 51.4% in assay [8]; 93.2% in [9]; 65.2% in assay [10]; 64.6% in assay [11]; 64.2% in assay [12]. The Activity was 64.4% in assay [13]; 22.3% in assay [14]; 0.9% in assay [15]; 23.6% in [21]; 24.8% in [22]; 25.7% in assay [23]. In addition, the pEC50 in assay [16] is 7.04. The pIC50 was 6.85 in assay [17]; less than 5.00 in the assay on RKO; 7.15 in the assay on MDR; 7.30 with L1210 [24]; 7.05 in the assay on L1210 [18]; 7.10 with P388 [19]. Moreover, the pIC50 in the assay on P388 [20] is 6.77; in “cells” it was 7.40.

`O=C1c2ccccc2/C(=C/c2cccs2)c2sccc21` showed a pIC50 with K562 of 6.41. On Tubulin, the IC50 worked out at 1.34 µM.

On to `COc1cc(COc2c3ccccc3cc3sccc23)cc(OC)c1OC`, for which, in the assay with K562, the pIC50 was 5.05. Moreover, at Tubulin, the IC50 is greater than 10 µM.

For `c1ccc(COc2c3ccccc3cc3sccc23)cc1`, in the assay with K562, the pIC50 is 5.62.

Compound `O=C1c2ccccc2/C(=C/c2ccccc2)c2sccc21` gave a pIC50 with K562 of 6.48. The IC50 at Tubulin was 6.2 µM.

`O=C1c2ccccc2/C(=C/c2ccc([N+](=O)[O-])cc2)c2sccc21` gave a pIC50 with K562 of 6.14. At Tubulin, this compound returned an IC50 greater than 10 µM.

In turn, `O=C1c2ccccc2Cc2sccc21` showed a pIC50 with K562 of 5.15.

For `COc1ccc(COc2c3ccccc3cc3sccc23)cc1OC`, the pIC50 with K562 is 6.05. Moreover, the IC50 on Tubulin is 3.98 µM.
